S1P3 agonist: human S1P3 receptor agonists, primary screen, cell-based, primary and confirmation, NFAT-BLA reporter | Sphingosine 1-phosphate receptor 3 (Homo sapiens), Q99500 | S1P3 NFAT-BLA reporter cells, agonism, FRET ratio; relative to 1 µM S1P, basal subtracted | activation, % at 4.5 µM | actives 0.1% (n = 60,000) | AID 373, 2006;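 active means activation above the screen-wide mean plus 3 SD, cut at about 4.5% in these data, passing the limit was not always enough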
Target sequence (Q99500 whole entry, looked up): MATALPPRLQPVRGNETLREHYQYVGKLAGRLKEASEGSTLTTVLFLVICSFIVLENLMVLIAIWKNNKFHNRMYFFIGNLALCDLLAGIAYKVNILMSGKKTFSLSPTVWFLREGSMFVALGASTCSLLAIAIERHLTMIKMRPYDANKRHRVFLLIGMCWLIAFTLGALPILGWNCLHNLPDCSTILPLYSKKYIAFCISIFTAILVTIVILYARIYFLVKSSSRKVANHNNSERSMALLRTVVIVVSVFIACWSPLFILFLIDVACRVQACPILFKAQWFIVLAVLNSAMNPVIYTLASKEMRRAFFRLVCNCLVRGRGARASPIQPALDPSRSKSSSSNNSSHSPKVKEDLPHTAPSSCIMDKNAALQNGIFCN
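Material: Human S1P3 NFAT-BLA reporter CHO cells | Incubation: Overnight plating, 4 h compound 37 °C, 2 h substrate RT | Signal: FRET β-lactamase substrate fluorescence, excitation 405 nm, 460/535 nm emission ratio, background-subtracted | Compound: 4.5 µM final, single dose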
S1P1 ag pot: S1P1 agonists and agonism potentiators, primary screen, cell-based, primary and confirmation screens, CRE-bla reporter | Sphingosine 1-phosphate receptor 1 (Homo sapiens), P21453 | S1P1 CRE-bla cells, forskolin, beta-lactamase FRET, potentiator mode; S1P1 agonist co-added at EC20, 2 nM; 100% = saturating reference agonist, 0% = basal | activation, % at 9.5 µM | actives 0.57% (n = 56,000);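 active means activation above a cutoff set at the mean activation of all tested compounds plus 3 SD, cut at about 54% in these data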;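 further: forskolin at 4 µM as EC80 and the EC20 agonist is SEW2871; 100% = SEW2871 at its EC100 plus forskolin at EC80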
Spn MK inh: S. pneumoniae MK inhibitors, primary screen, biochemical, PK/LDH-coupled NADH absorbance; inhibition, % at 10 µM; actives 0.48% (n = 65,000); purified MK, PK/LDH-coupled NADH absorbance 340 nm; AID 555, 2006;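 active means ranked among the strongest by inhibition in the single 10 µM screen, a fixed top-ranked set picked for dose follow-up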
Hsp90 block: tumor Hsp90 inhibitors, primary screen, cell lysate, fluorescence polarization, NCI-N417 lysate. Heat shock protein HSP 90-alpha (Homo sapiens), P07900. Cy3B-geldanamycin FP displacement. inhibition, % at 30 µM. actives 0.35% (n = 64,000);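 active means inhibition above 50%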;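 further: 0% = tracer plus lysate wells and 100% = tracer alone without lysate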
Spn DPM-DC inh: S. pneumoniae DPM-DC inhibitors, primary screen, biochemical, PK/LDH-coupled NADH fluorescence; calls only at 10 µM; purified DPM-DC; actives 0.49% (n = 65,000); diphosphomevalonate decarboxylase (Streptococcus pneumoniae D39);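 active means the 320 compounds with the highest percent inhibition in the single-dose primary screen, excluding strongly autofluorescent ones, cut at about 32% in these data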;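 further: kinetic rate of NADH fluorescence loss reporting ADP formed by the decarboxylase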
PMK inhibit: S. pneumoniae PMK inhibitors, primary screen, biochemical, mevalonate pathway, pilot trial included | phosphomevalonate kinase (Streptococcus pneumoniae D39) | purified PMK, PK/LDH-coupled NADH absorbance 340 nm | inhibition, % at 10 µM | actives 0.49% (n = 65,000);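 active means top-ranked compounds by inhibition in the single 10 µM screen, taking a fixed number of the strongest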;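 further: 0% = full reaction with DMSO carrier and 100% = background rate without enzyme reaction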
* hit, by the source's call; i = inactive; nt = not tested or not shown; + = active, no number; [ ] = dose if it differs, or a comment. Shown are actives, neighbours in structure and some others; about 2.2% of the full set was active somewhere.

SMILES | S1P3 agonist | S1P1 ag pot | Spn MK inh | Hsp90 block | Spn DPM-DC inh | PMK inhibit
O=C(O)c1cccn2c(=O)c3ccccc3nc12 | -0.1 | -15.0 | 13.0 | -1.9 | + | 11.0
COc1ccc(CSc2nnc3n(C)c(=O)c4c5c(sc4n23)CCCC5)cc1 | -1.9 | 7.3 | 2.0 | -1.8 | i | 7.0
CCN1CCN(C(c2ccc(F)cc2)c2nnnn2Cc2cccs2)CC1 (stereo not drawn) | -0.5 | -13.1 | 0.0 | -0.1 | i | 27.0*
COC(=O)C1=C(C)N(c2ccc(C(=O)OC)cc2)C(=O)C1 | -0.2 | -5.0 | 6.0 | -9.3 | i | 0.0
COc1ccc2[nH]cc(C(=O)CN3CCC(C)CC3)c2c1 | -0.1 | 4.3 | 8.0 | -4.8 | i | 0.0
CCOC(=O)N1CCN(C(=O)C2CCCN(S(C)(=O)=O)C2)CC1 (stereo not drawn) | 1.3 | -12.7 | 0.0 | -2.3 | i | 23.0
O=C1C(=C(O)c2ccccc2)C(=O)c2ccccc21 | -1.1 | -0.5 | 6.0 | -3.0 | i | 0.0
C=CCn1c(SCC(=O)c2cccs2)nc2sc(CC)cc2c1=O | -2.1 | 93.4* | 8.0 | -3.1 | i | 13.0
CC(OC(=O)c1cccs1)C(=O)NCc1cccs1 (stereo not drawn) | 0.8 | -8.2 | 9.0 | 92.3* | i | 0.0
COC(=O)c1cc(NCc2c(F)cccc2Cl)ccc1N1CCOCC1 | -0.5 | 31.3 | 4.0 | 2.5 | + | 10.0
CCCCC(=O)Nc1cccc2c1C(=O)N(c1ccccc1)C2=O | -0.7 | -10.7 | 9.0 | -0.6 | i | 0.0
CCCCC(=O)NC(Nc1nc(C2CC2)cs1)(C(=O)OCC)C(F)(F)F (stereo not drawn) | 5.3* | -19.5 | 3.0 | -2.0 | i | 9.0
COc1cc2nc(C3CCC3)n(NC(=O)C3CCCC(OC)C3)c(=O)c2cc1OC (stereo not drawn) | -1.1 | 4.5 | 9.0 | -0.4 | i | +
CCOc1cc(C2c3c(n[nH]c3C)C(=O)N2c2ccc(C)cc2)ccc1O (stereo not drawn) | 0.3 | -12.5 | 14.0 | -8.6 | i | 11.0
Cc1noc(C(=O)Nc2ccc3c(c2)OCO3)c1Cl | -1.1 | -18.6 | 10.0 | 60.3* | i | 0.0
N#C/C(=C\c1ccc(O)c(O)c1)C(=O)NCCCc1ccccc1 | -8.4 | 39.6 | 5.0 | 68.5* | i | 0.0
Cc1nc(-c2cnn(-c3ccccc3)c2)c2cc(C)oc2n1 | -1.2 | -2.0 | 0.0 | -3.8 | +[fluoresces] | 4.0
COc1ccc(CN2CCCC(C(=O)N3CCCC3)C2)cc1 (stereo not drawn) | -0.6 | -7.3 | 0.0 | -1.8 | i | 10.0
COc1ccc2[nH]cc(C(=O)CN3CCCC(C)C3)c2c1 (stereo not drawn) | -0.6 | 23.6 | 4.0 | -10.1 | i | 25.0*
c1ccc(Cc2nc(-c3ccccn3)no2)cc1 | -1.2 | -18.3 | 12.0 | -1.9 | i | 0.0
Cc1ccc(-n2ncc3c(N4CCCC(C)C4)ncnc32)c(C)c1 (stereo not drawn) | -0.9 | 73.3* | 0.0 | -2.1 | i | 9.0
CC(C)C(c1nnnn1CCc1ccccc1)N1CCOCC1 (stereo not drawn) | 0.2 | -16.7 | 0.0 | 1.2 | i | 0.0
COc1cc(NCCCCCN2C(=O)c3ccccc3C2=O)c2ncccc2c1 | nt | nt | nt | 2.4 | nt | nt
Cn1c(SCC(=O)NCc2ccco2)nc2ccccc2c1=O | -1.0 | 6.6 | 16.0 | -1.1 | i | 25.0*
C/C=C(\C)CN1CCN(c2cc(C)ccc2C)CC1 | -1.0 | -5.3 | 36.0 | 1.1 | i | 0.0
SMILES | S1P3 agonist | S1P1 ag pot | Spn MK inh | Hsp90 block | Spn DPM-DC inh | PMK inhibit
c1ccc(SCc2nc(-c3cccnc3)no2)cc1 | 0.0 | nt | 7.0 | -4.4 | i | 7.0
CCN(CC)CCCN1C(=O)c2oc3ccccc3c(=O)c2C1c1cc(OC)ccc1OC (stereo not drawn) | -1.0 | -10.4 | 3.0 | 0.9 | i | 15.0
CCc1ccc(NC(=O)c2cnc3scc(C)n3c2=O)cc1 | -1.4 | 15.3 | 14.0 | -2.8 | + | 4.0
CCn1c2ccccc2c2nc3cc(OC)c(OC)cc3nc21 | 0.9 | -79.3 | nt | -5.0 | + | 11.0
COc1cc2c(cc1NC(=O)c1ccc3c(c1)OCO3)oc1ccccc12 | -1.5 | 47.1 | 5.0 | 3.1 | + | 0.0
COc1cc2nc3c4ccccc4n(CC#N)c3nc2cc1OC | 0.9 | -33.6 | 8.0 | -0.8 | nt | 7.0
COc1ccccc1CCNC(=O)c1ccoc1C | 0.8 | -6.0 | 15.0 | -1.8 | i | 9.0
COC(=O)c1cc(NCc2cccs2)ccc1N1CCOCC1 | 1.1 | 9.0 | 14.0 | 1.9 | i | 12.0
NC(=O)c1cc[n+](CC2=C(C(=O)O)N3C(=O)[C@@H](NC(=O)[C@@H](c4ccccc4)S(=O)(=O)[O-])[C@H]3SC2)cc1 | nt | nt | nt | 1.5 | nt | nt
Nc1cccc2c1C(=O)N(c1ccccc1)C2=O | 0.2 | 30.4 | 0.0 | 3.4 | +[fluoresces] | 9.0
C/C=C(\C)CN1CCN(c2ccccc2F)CC1 | -0.3 | nt | 51.0* | -1.7 | i | 0.0
Cc1ccc(-n2ncc3c(N4CCCC4)ncnc32)c(C)c1 | -3.0 | -10.6 | 2.0 | 0.5 | i | 2.0
COc1cc(NS(=O)(=O)c2ccc(Br)cc2)c(OC)cc1NC(=O)c1ccco1 | -0.6 | 21.4 | 0.0 | 1.6 | i | 17.0
COc1cc(C2c3c(n[nH]c3C)C(=O)N2c2ccc(C)cc2)ccc1O (stereo not drawn) | -1.1 | -7.0 | 10.0* | 3.2 | i | 0.0
c1ccc(CCn2nnnc2C(c2cccs2)N2CCOCC2)cc1 (stereo not drawn) | -1.7 | -9.6 | 0.0 | 2.6 | i | 25.0*
CC(C)Cn1c(N)c(C(=O)COC(=O)c2ccc3c(c2)OCCO3)c(=O)n(C)c1=O | -0.5 | 13.3 | 0.0 | -10.1 | i | 0.0
CC(=O)c1ccc(N2CCN(c3ccc(C(F)(F)F)cn3)CC2)cc1 | -2.2 | 88.0* | 10.0 | -5.4 | i | 40.0*
O=C(NCc1ccco1)c1ccccc1NS(=O)(=O)c1ccc2c(c1)OCCO2 | -1.3 | -15.1 | 0.0 | -15.1 | + | 0.0
CCOC(=O)c1cnc(-n2nc(C)cc2C)nc1NC1CCCCC1 | -1.8 | 109.6* | 8.0 | -1.2 | i | 10.0
NC(N)=NCCCCN=C(N)N | nt | nt | nt | 0.9 | nt | nt
CCn1c2c(c3cc(Cl)ccc31)CCCC2=O | -1.0 | -22.3 | 4.0 | -0.3 | i | 4.0
CCc1nnc(NC(=O)CN2CCOCC2)s1 | nt | nt | 5.0 | nt | i | 4.0
